According to ChEMBL document CHEMBL5705905, “Pharmacological targeting of kinases MST1 and MST2 augments tissue repair and regeneration” (Sci Transl Med, 2016):
Activity calls are given as the source filed them. The rule behind the calls is not given here.

Key:
[1] = target: T1, Serine/threonine-protein kinase 3 (Homo sapiens, UniProt Q13188); test: Inhibition of recombinant His-tagged full-length MST2 (unknown origin) expressing in Escherichia coli assessed as GST-tagged MOB1a phosphorylation level incubated for 30 mins by immunoblot analysis
T1 sequence (Q13188 whole entry): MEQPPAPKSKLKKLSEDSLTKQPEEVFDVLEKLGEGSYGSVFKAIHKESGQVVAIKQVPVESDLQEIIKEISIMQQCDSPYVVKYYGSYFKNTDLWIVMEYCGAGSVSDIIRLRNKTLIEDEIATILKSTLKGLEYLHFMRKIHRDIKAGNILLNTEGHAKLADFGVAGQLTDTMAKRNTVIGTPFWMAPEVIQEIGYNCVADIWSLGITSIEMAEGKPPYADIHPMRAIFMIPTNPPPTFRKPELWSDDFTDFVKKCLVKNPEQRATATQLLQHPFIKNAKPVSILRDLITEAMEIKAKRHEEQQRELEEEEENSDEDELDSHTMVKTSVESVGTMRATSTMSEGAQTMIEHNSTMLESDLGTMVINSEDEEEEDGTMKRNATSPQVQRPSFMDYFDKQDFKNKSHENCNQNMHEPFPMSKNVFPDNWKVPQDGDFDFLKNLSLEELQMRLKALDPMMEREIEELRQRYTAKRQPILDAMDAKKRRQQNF

[2] = target: Myosin light chain kinase, smooth muscle (Homo sapiens) (UniProt Q15746); test: Inhibition of MYLK (unknown origin) assessed as remaining activity at 1 uM by Kinome scan method relative to control
[3] = target: Serine/threonine-protein kinase PAK 6 (Homo sapiens) (UniProt Q9NQU5); test: Inhibition of PAK6 (unknown origin) assessed as remaining activity at 1 uM by Kinome scan method relative to control
[4] = target: Non-receptor tyrosine-protein kinase TYK2 (Homo sapiens, UniProt P29597); test: Inhibition of TYK2 JH1domain-catalytic (unknown origin) in presence of ATP by enzymatic assay
Chain of Non-receptor tyrosine-protein kinase TYK2 (P29597 whole entry): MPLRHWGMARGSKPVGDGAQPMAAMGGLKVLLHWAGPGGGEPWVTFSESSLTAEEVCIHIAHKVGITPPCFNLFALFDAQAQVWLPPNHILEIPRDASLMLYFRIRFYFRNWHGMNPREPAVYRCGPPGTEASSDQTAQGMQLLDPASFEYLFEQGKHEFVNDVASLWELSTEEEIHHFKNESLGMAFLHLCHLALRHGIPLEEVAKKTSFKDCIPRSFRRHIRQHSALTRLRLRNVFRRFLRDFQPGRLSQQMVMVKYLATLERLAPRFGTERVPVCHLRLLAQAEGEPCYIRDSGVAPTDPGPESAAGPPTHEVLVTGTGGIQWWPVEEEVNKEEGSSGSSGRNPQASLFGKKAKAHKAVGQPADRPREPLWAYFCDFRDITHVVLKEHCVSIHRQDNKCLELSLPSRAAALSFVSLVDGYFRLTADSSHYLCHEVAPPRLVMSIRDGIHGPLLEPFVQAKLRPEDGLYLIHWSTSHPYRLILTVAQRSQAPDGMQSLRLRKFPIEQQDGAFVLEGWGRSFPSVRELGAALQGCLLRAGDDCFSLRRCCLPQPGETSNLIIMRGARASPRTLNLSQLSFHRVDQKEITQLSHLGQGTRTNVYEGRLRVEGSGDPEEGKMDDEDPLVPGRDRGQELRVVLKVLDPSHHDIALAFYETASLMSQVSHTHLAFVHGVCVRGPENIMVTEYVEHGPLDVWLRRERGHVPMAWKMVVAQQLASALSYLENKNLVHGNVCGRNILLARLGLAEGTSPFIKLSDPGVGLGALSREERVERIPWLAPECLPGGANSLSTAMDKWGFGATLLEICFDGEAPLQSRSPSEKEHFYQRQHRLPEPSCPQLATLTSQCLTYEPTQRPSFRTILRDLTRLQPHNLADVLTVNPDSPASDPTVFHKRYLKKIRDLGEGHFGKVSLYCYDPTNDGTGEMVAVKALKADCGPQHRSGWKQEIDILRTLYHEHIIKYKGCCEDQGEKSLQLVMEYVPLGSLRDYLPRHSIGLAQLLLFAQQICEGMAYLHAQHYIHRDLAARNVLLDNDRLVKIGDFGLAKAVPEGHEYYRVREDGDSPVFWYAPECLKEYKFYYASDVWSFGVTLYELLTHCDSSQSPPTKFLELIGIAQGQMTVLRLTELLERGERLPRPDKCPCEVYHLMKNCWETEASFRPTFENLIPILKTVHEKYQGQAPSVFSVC

[5] = target: Serine/threonine-protein kinase N1 (Homo sapiens) (UniProt Q16512); test: Inhibition of PKN1 (unknown origin) assessed as remaining activity at 1 uM by Kinome scan method relative to control
[6] = target: Activated CDC42 kinase 1 (Homo sapiens) (UniProt Q07912); test: Inhibition of TNK2 (unknown origin) assessed as remaining activity at 1 uM by Kinome scan method relative to control
Chain of Activated CDC42 kinase 1 (Homo sapiens) (Q07912 whole entry, looked up): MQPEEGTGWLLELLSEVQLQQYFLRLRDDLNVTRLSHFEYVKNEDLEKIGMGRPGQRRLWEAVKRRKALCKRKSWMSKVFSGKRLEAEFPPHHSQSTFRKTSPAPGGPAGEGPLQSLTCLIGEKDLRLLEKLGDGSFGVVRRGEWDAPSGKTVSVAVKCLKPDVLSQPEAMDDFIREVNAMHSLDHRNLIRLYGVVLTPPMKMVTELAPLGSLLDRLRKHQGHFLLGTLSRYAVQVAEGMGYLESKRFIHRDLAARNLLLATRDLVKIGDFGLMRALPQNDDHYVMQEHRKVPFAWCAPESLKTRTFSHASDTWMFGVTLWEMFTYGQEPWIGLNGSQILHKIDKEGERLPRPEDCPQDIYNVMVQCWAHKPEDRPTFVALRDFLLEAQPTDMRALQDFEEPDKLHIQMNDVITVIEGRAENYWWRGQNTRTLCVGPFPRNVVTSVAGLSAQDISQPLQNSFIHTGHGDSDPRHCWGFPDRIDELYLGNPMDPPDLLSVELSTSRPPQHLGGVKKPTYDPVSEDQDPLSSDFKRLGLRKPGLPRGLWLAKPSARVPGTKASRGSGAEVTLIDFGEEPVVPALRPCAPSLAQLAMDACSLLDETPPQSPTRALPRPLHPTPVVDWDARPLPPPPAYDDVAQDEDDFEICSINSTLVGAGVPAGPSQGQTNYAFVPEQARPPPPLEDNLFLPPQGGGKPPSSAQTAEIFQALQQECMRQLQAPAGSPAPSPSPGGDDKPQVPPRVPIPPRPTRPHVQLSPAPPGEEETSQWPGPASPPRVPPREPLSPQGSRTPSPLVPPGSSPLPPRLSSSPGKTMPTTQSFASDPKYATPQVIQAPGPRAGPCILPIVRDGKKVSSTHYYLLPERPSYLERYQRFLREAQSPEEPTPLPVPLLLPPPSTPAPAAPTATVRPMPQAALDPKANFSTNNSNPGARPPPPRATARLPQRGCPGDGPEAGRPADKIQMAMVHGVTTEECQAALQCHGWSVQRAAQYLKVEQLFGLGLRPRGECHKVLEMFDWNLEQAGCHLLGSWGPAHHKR

[7] = target: Serine/threonine-protein kinase TAO2 (Homo sapiens, UniProt Q9UL54); test: Binding affinity to TAOK2 (unknown origin) assessed as dissociation constant
[8] = target: Mitotic checkpoint serine/threonine-protein kinase BUB1 (Homo sapiens) (UniProt O43683); test: Inhibition of BUB1 (unknown origin) assessed as remaining activity at 1 uM by Kinome scan method relative to control
Chain of Mitotic checkpoint serine/threonine-protein kinase BUB1 (Homo sapiens) (O43683 whole entry, looked up): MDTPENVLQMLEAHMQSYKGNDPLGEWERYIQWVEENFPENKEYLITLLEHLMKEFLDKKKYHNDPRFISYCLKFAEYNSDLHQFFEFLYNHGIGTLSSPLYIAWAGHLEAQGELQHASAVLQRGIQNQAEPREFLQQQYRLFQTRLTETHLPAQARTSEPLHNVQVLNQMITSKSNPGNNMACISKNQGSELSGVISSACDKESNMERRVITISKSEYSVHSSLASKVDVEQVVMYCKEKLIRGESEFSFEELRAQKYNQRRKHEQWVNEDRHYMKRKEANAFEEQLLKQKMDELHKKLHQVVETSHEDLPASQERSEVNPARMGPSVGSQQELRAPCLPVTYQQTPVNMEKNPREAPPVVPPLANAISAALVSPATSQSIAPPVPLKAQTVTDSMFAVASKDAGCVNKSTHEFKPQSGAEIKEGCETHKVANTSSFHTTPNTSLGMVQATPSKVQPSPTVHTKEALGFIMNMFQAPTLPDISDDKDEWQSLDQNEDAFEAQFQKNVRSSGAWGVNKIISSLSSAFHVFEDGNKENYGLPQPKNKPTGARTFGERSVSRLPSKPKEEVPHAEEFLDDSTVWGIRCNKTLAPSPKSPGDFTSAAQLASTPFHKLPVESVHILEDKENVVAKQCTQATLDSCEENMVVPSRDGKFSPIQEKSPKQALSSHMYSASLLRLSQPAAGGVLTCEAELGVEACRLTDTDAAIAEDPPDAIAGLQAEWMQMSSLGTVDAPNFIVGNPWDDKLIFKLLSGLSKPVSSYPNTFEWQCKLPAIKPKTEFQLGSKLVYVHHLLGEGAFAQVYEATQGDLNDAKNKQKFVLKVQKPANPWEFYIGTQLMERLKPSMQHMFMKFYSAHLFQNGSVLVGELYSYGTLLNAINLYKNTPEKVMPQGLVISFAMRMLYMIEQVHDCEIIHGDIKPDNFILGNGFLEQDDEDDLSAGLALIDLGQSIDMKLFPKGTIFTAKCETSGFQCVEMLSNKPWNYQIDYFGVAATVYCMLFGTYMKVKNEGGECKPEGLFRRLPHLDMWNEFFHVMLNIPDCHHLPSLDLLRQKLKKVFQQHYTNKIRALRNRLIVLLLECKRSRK
Method in brief: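 KINOMEscan active-site-dependent competition-binding panel of 468 kinases, compound at 1 μM from a DMSO stock. Result reported as ctrl% = (test signal − positive control signal)/(negative control signal − positive control signal) × 100. The negative control is DMSO (100%) and the positive control is a control compound (0%). Lower ctrl% means tighter binding.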

[9] = target: Vascular endothelial growth factor receptor 3 (Homo sapiens) (UniProt P35916); test: Inhibition of FLT4 (unknown origin) assessed as remaining activity at 1 uM by Kinome scan method relative to control
[10] = target: Serine/threonine-protein kinase BRSK2 (Homo sapiens) (UniProt Q8IWQ3); test: Inhibition of BRSK2 (unknown origin) assessed as remaining activity at 1 uM by Kinome scan method relative to control
Method in brief: (§1)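 Active-site-dependent competition-binding (KINOMEscan) panel of 468 kinases, test compound at 1 μM (from a 10 mM DMSO stock). Read-out is ctrl% = (test signal − positive control signal)/(negative control signal − positive control signal) × 100. DMSO is the negative control (100%) and a control compound is the positive control (0%). Lower ctrl% means tighter binding.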

[11] = target: Muscle, skeletal receptor tyrosine-protein kinase (Homo sapiens) (UniProt O15146); test: Inhibition of MUSK (unknown origin) assessed as remaining activity at 1 uM by Kinome scan method relative to control
[12] = target: Tyrosine-protein kinase Yes (Homo sapiens) (UniProt P07947); test: Inhibition of YES (unknown origin) assessed as remaining activity at 1 uM by Kinome scan method relative to control
[13] = target: Death-associated protein kinase 3 (Homo sapiens) (UniProt O43293); test: Inhibition of DAPK3 (unknown origin) assessed as remaining activity at 1 uM by Kinome scan method relative to control
Method in brief: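 Active-site-dependent competition-binding profiling (KINOMEscan) at 1 μM against a 468-kinase panel; compound supplied from a 10 mM DMSO stock. Read-out is ctrl% = (test signal − positive control signal)/(negative control signal − positive control signal) × 100. DMSO is the negative control (100%) and a control compound the positive control (0%). Lower ctrl% means tighter binding.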

[14] = target: Mitogen-activated protein kinase 3 (Homo sapiens) (UniProt P27361); test: Inhibition of ERK1 (unknown origin) assessed as remaining activity at 1 uM by Kinome scan method relative to control
Chain of Mitogen-activated protein kinase 3 (Homo sapiens) (P27361 whole entry): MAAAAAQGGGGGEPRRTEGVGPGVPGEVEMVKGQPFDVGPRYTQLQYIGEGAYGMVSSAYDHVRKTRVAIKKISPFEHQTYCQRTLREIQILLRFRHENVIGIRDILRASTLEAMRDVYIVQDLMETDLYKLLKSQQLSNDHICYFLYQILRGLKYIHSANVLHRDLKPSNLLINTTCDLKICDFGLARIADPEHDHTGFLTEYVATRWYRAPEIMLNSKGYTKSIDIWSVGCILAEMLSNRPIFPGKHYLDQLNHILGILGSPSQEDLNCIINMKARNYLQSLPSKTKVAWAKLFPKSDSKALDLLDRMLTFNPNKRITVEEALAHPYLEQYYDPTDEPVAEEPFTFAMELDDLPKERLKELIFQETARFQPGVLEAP

[15] = tested on: Mus musculus; test: Protection against APAP induced liver injury in mouse assessed as decrease in ALT level at 1 mg/kg, ip administered at 1.5 hrs; type: functional, organism-based; conditions: Serum
[16] = target: Bone morphogenetic protein receptor type-1A (Homo sapiens) (UniProt P36894); test: Inhibition of BMPR1A (unknown origin) assessed as remaining activity at 1 uM by Kinome scan method relative to control; method in brief: as §1
[17] = target: Receptor-interacting serine/threonine-protein kinase 1 (Homo sapiens) (UniProt Q13546); test: Inhibition of RIPK1 (unknown origin) assessed as remaining activity at 1 uM by Kinome scan method relative to control
Chain of Receptor-interacting serine/threonine-protein kinase 1 (Homo sapiens) (Q13546 whole entry): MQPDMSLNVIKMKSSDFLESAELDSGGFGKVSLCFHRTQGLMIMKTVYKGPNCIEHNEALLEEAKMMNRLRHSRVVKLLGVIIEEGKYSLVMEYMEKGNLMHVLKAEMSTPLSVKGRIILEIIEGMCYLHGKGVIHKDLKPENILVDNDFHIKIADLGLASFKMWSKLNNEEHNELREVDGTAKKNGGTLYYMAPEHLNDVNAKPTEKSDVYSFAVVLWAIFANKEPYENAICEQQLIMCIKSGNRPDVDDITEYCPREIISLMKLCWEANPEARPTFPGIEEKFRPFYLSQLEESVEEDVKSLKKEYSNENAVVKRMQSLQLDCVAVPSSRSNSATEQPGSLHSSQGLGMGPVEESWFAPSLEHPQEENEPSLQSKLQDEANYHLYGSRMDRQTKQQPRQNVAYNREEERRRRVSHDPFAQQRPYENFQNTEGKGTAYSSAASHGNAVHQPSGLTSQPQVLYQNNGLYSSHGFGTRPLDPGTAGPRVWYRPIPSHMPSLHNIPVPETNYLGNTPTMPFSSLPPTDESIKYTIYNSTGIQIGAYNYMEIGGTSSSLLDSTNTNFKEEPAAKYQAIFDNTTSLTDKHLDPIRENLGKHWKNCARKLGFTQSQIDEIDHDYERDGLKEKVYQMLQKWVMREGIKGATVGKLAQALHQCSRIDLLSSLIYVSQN

[18] = target: Interleukin-1 receptor-associated kinase 1 (Homo sapiens) (UniProt P51617); test: Inhibition of IRAK1 (unknown origin) assessed as remaining activity at 1 uM by Kinome scan method relative to control
Chain of Interleukin-1 receptor-associated kinase 1 (Homo sapiens) (P51617 whole entry, looked up): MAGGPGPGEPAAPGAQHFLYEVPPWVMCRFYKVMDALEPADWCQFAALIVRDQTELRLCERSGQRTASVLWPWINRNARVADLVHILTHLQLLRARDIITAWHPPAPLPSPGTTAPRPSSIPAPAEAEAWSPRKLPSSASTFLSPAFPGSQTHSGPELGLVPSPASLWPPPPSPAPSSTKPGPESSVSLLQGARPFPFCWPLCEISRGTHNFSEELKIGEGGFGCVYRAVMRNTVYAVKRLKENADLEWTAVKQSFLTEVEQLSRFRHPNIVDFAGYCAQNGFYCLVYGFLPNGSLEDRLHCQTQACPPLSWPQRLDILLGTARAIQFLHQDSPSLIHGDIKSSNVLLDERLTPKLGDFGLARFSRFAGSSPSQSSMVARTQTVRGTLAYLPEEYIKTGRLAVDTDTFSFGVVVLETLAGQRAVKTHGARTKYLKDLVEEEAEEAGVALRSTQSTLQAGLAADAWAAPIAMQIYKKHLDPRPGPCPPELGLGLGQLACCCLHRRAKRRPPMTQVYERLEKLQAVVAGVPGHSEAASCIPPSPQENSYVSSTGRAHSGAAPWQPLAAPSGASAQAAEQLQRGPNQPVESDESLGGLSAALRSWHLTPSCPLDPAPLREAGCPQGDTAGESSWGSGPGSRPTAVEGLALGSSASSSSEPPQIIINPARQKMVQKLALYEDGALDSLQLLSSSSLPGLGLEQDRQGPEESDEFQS

[19] = target: MAP kinase-interacting serine/threonine-protein kinase 1 (Homo sapiens) (UniProt Q9BUB5); test: Inhibition of MKNK1 (unknown origin) assessed as remaining activity at 1 uM by Kinome scan method relative to control
[20] = target: Mitogen-activated protein kinase kinase kinase 2 (Homo sapiens) (UniProt Q9Y2U5); test: Inhibition of MAP3K2 (unknown origin) assessed as remaining activity at 1 uM by Kinome scan method relative to control
[21] = tested on: Phosphatidylinositol 4,5-bisphosphate 3-kinase catalytic subunit alpha isoform (Homo sapiens), P42336 [M1043I]; test: Inhibition of PIK3CA M1043I mutant (unknown origin) assessed as remaining activity at 1 uM by Kinome scan method relative to control
[22] = target: Serine/threonine-protein kinase TAO1 (Homo sapiens) (UniProt Q7L7X3); test: Inhibition of TAOK1 (unknown origin) assessed as remaining activity at 1 uM by Kinome scan method relative to control
[23] = tested on: HepG2; test: Inhibition of Flag-tagged MST1 Y101F mutant (unknown origin) in human HepG2 cells assessed as MOB1 phosphorylation level at 3 uM by immunoblot analysis; type: cell-based

CN1C(=O)c2sccc2N(C)c2nc(Nc3ccc(S(N)(=O)=O)cc3)ncc21
IC50 [1]: 38.2 nM | Activity [2]: 100% | Activity [3]: 100% | IC50 [4]: 1.9 nM | Activity [5]: 100% | Activity [6]: 95% | Kd [7]: 100 nM | Activity [8]: 95% | Activity [9]: 67% | Activity [10]: 99% | Activity [11]: 100% | Activity [12]: 100% | Activity [13]: 94% | Activity [14]: 100% | Activity [15]: Active | Activity [16]: 70% | Activity [17]: 100% | Activity [18]: 51% | Activity [19]: 100% | Activity [20]: 2.6% | Activity [21]: 77% | Activity [22]: 2.6% | inhibition [23]: Active
